According to ChEMBL document CHEMBL1134346, “Labeling and evaluation of N-[11C]methylated quinoline-2-carboxamides as potential radioligands for visualization of peripheral benzodiazepine receptors” (J Med Chem, 2001):

species on record: Rattus norvegicus; assay: Tissue (muscle) distribution in Albino male CD rats after 30 minutes expressed as percent of injected dose per gram of organ.; format: ADME, organism-based; conditions: in vivo, 0.5 h
In short: (§1)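 Male albino CD rats (225-250 g) received the 11C-labelled radioligand in saline by tail-vein injection. Three rats per time point were decapitated under light ether anaesthesia at 5, 15, 30, 60 or 90 min. Blood was collected heparinized and plasma separated by centrifugation. The pituitary was dissected from the brain. Lung, liver (three-lobe pieces) and right deltoid muscle were sampled, washed in cold saline, gamma-counted and weighed. Results are %I.D./g.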

I.D./g | Compound
0.1% | CCC(C)N(C)C(=O)c1nc2ccccc2c(-c2ccccc2F)c1C (stereo not given)

species on record: Rattus norvegicus; assay: Tissue (cortex) distribution in Albino male CD rats after 60 minutes expressed as percent of injected dose per gram of organ.; format: ADME, organism-based; conditions: in vivo, 1 h
In short: (§2)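 Radioligand given in saline into tail vein of male albino CD rats (225-250 g); 100-200 µCi per animal, 1-2 Ci/µmol at injection depending on radioligand. Three rats per time point were decapitated under light ether anaesthesia. Blood, plasma, brain regions and washed organs were weighed and gamma-counted. Uptake is %I.D./g tissue, mean ± SD.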

I.D./g | Compound
0.07% | CCC(C)N(C)C(=O)c1nc2ccccc2c(-c2ccccc2F)c1C (stereo not given)

target: Translocator protein (Rattus norvegicus) (UniProt P16257); assay: Tissue (heart) concentration of radioactivity at 30 min post-injection into Albino male CD rats after pretreatment with cold PK 11195.; format: functional; conditions: not given
In short: (§3)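 Separate groups of five rats received tail-vein PK 11195 (1.4-1.6 mg; 5 mg/kg) in 30 µL DMSO:EtOH 1:1, or vehicle alone, immediately before iv radioligand (90-170 µCi in saline, 0.9-1 Ci/µmol). Rats were decapitated at 30 min and tissues gamma-counted; values are %I.D./g.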

Translocator protein (Rattus norvegicus), sequence (P16257 whole entry, looked up): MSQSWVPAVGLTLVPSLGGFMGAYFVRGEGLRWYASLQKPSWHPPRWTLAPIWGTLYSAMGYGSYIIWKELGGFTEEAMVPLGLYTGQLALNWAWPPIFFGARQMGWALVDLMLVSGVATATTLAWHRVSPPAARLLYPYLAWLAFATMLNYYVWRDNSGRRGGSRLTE

I.D./g | Compound
< 0.11% | CCC(C)N(C)C(=O)c1nc2ccccc2c(-c2ccccc2F)c1C (stereo not given)

species on record: Rattus norvegicus; assay: Tissue (heart) concentration of radioactivity at 30 min post-injection into Albino male CD rats with vehicle.; format: ADME, organism-based; conditions: in vivo, 0.5 h; in short: as §3

I.D./g | Compound
0.35% | CCC(C)N(C)C(=O)c1nc2ccccc2c(-c2ccccc2F)c1C (stereo not given)

species on record: Rattus norvegicus; assay: Tissue (muscle) distribution in Albino male CD rats after 60 minutes expressed as percent of injected dose per gram of organ.; format: ADME, organism-based; conditions: in vivo, 1 h; in short: as §1

I.D./g | Compound
0.07% | CCC(C)N(C)C(=O)c1nc2ccccc2c(-c2ccccc2F)c1C (stereo not given)

species on record: Rattus norvegicus; assay: Tissue (pituitary) distribution in Albino male CD rats after 30 minutes expressed as percent of injected dose per gram of organ.; format: ADME, organism-based, Pituitary gland; conditions: in vivo, 0.5 h; in short: as §1

I.D./g | Compound
0.12% | CCC(C)N(C)C(=O)c1nc2ccccc2c(-c2ccccc2F)c1C (stereo not given)

species on record: Rattus norvegicus; assay: Tissue (pituitary) distribution in Albino male CD rats after 5 minutes expressed as percent of injected dose per gram of organ.; format: ADME, organism-based, Pituitary gland; conditions: in vivo; in short: as §1

I.D./g | Compound
0.16% | CCC(C)N(C)C(=O)c1nc2ccccc2c(-c2ccccc2F)c1C (stereo not given)

species on record: Rattus norvegicus; assay: Tissue (plasma) distribution in Albino male CD rats after 30 minutes expressed as percent of injected dose per gram of organ.; format: ADME, organism-based; conditions: in vivo, 0.5 h; in short: as §1

I.D./g | Compound
0.06% | CCC(C)N(C)C(=O)c1nc2ccccc2c(-c2ccccc2F)c1C (stereo not given)

species on record: Rattus norvegicus; assay: Tissue (spleen) concentration of radioactivity at 30 min post-injection into Albino male CD rats with vehicle.; format: ADME, organism-based; conditions: in vivo, 0.5 h
In short: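 Blocking study in male albino CD rats, five per group. Immediately before the 11C radioligand (in saline, i.v. tail vein), rats received 30 µL tail-vein PK 11195 (5 mg/kg; 1.4-1.6 mg) in DMSO:EtOH 1:1, or vehicle. Rats were decapitated at 30 min. Tissues were dissected, washed, gamma-counted and weighed as in the biodistribution study. Results are %I.D./g.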

I.D./g | Compound
0.28% | CCC(C)N(C)C(=O)c1nc2ccccc2c(-c2ccccc2F)c1C (stereo not given)

species on record: Rattus norvegicus; assay: Tissue (heart) distribution in Albino male CD rats after 15 minutes expressed as percent of injected dose per gram of organ.; format: ADME, organism-based; conditions: in vivo, 0.25 h; in short: as §2

I.D./g | Compound
0.86% | CCC(C)N(C)C(=O)c1nc2ccccc2c(-c2ccccc2F)c1C (stereo not given)

species on record: Rattus norvegicus; assay: Tissue (heart) distribution in Albino male CD rats after 90 minutes expressed as percent of injected dose per gram of organ.; format: ADME, organism-based; conditions: in vivo, 1.5 h; in short: as §2

I.D./g | Compound
0.58% | CCC(C)N(C)C(=O)c1nc2ccccc2c(-c2ccccc2F)c1C (stereo not given)

species on record: Rattus norvegicus; assay: Tissue (intestine) distribution in Albino male CD rats after 60 minutes expressed as percent of injected dose per gram of organ.; format: ADME, organism-based; conditions: in vivo, 1 h; in short: as §2

I.D./g | Compound
0.25% | CCC(C)N(C)C(=O)c1nc2ccccc2c(-c2ccccc2F)c1C (stereo not given)

target: Translocator protein (Rattus norvegicus) (UniProt P16257); assay: Tissue (kidney) concentration of radioactivity at 30 min post-injection into Albino male CD rats after pretreatment with cold PK 11195.; format: functional, tissue-based; conditions: not given; in short: as §3

I.D./g | Compound
0.12% | CCC(C)N(C)C(=O)c1nc2ccccc2c(-c2ccccc2F)c1C (stereo not given)

species on record: Rattus norvegicus; assay: Tissue (kidney) distribution in Albino male CD rats after 15 minutes expressed as percent of injected dose per gram of organ.; format: ADME, organism-based; conditions: in vivo, 0.25 h; in short: as §2

I.D./g | Compound
0.73% | CCC(C)N(C)C(=O)c1nc2ccccc2c(-c2ccccc2F)c1C (stereo not given)

species on record: Rattus norvegicus; assay: Tissue (cerebellum) distribution in Albino male CD rats after 15 minutes expressed as percent of injected dose per gram of organ.; format: ADME, organism-based; conditions: in vivo, 0.25 h; in short: as §2

I.D./g | Compound
0.11% | CCC(C)N(C)C(=O)c1nc2ccccc2c(-c2ccccc2F)c1C (stereo not given)

species on record: Rattus norvegicus; assay: Tissue (cerebellum) distribution in Albino male CD rats after 5 minutes expressed as percent of injected dose per gram of organ.; format: ADME, organism-based; conditions: in vivo; in short: as §2

I.D./g | Compound
0.1% | CCC(C)N(C)C(=O)c1nc2ccccc2c(-c2ccccc2F)c1C (stereo not given)

species on record: Rattus norvegicus; assay: Tissue (cerebellum) distribution in Albino male CD rats after 90 minutes expressed as percent of injected dose per gram of organ.; format: ADME, organism-based; conditions: in vivo, 1.5 h; in short: as §2

I.D./g | Compound
0.06% | CCC(C)N(C)C(=O)c1nc2ccccc2c(-c2ccccc2F)c1C (stereo not given)

target: Translocator protein (Rattus norvegicus) (UniProt P16257); assay: Tissue (cortex) concentration of radioactivity at 30 min post-injection into Albino male CD rats after pretreatment with cold PK 11195.; format: functional; conditions: not given; in short: as §3

I.D./g | Compound
< 0.02% | CCC(C)N(C)C(=O)c1nc2ccccc2c(-c2ccccc2F)c1C (stereo not given)

target: Translocator protein (Rattus norvegicus) (UniProt P16257); assay: Tissue (liver) concentration of radioactivity at 30 min post-injection into Albino male CD rats after pretreatment with cold PK 11195.; format: functional, tissue-based; conditions: not given; in short: as §3

I.D./g | Compound
< 0.45% | CCC(C)N(C)C(=O)c1nc2ccccc2c(-c2ccccc2F)c1C (stereo not given)

species on record: Rattus norvegicus; assay: Tissue (lung) distribution in Albino male CD rats after 15 minutes expressed as percent of injected dose per gram of organ.; format: ADME, organism-based; conditions: in vivo, 0.25 h; in short: as §1

I.D./g | Compound
2.25% | CCC(C)N(C)C(=O)c1nc2ccccc2c(-c2ccccc2F)c1C (stereo not given)
